Results reported in ChEMBL document CHEMBL1123157, “Thromboxane synthetase inhibitors and antihypertensive agents. 1. N-[(1H-imidazol-1-yl)alkyl]aryl amides and N-[(1H-1,2,4-triazol-1-yl)alkyl]aryl amides” (J Med Chem, 1986).
Activity calls are given as the source filed them.

Key:
Rattus norvegicus = experiment: Antihypertensive activity in spontaneously hypertensive rats tested at 100 mg/kg po/day for 2 days; assay type: functional, organism-based; set-up: dose 100 mg/kg
In short: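 Male 16-week-old Okamoto SHR (mean arterial pressure about 170 mmHg), 1-3 rats per compound. Given by gavage in 2% preboiled starch (50 mg/mL), 100 mg/kg or less, with 0.9% NaCl load (25 mL/kg). Second dose without saline 24 h later. Mean arterial pressure measured 28 h after first dose. Active if ≤116 mmHg in one rat or mean ≤122 mmHg in two.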

[1] = target: T1, Thromboxane-A synthase (Rattus norvegicus) (UniProt P49430); experiment: Inhibitory activity for thromboxane synthetase determined by TXB2 levels in platelets from spontaneously hypertensive rats.; set-up: concentration or dose not given beside the values; conditions: concentration not given here
T1 sequence (whole entry): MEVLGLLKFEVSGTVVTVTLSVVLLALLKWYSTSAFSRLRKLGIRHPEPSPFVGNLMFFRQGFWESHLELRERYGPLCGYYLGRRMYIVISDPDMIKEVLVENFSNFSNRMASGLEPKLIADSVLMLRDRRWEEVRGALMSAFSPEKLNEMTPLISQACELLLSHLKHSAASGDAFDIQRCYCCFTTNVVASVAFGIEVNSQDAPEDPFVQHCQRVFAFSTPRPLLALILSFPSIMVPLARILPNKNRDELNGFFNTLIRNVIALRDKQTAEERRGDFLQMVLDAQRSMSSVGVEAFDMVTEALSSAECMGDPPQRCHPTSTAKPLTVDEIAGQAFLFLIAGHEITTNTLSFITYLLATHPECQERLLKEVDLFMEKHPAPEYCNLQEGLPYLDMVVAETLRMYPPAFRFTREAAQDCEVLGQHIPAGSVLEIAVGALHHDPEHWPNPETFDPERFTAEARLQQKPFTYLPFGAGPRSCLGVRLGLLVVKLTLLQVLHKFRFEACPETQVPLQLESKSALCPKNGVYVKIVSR
In short: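 Washed SHR platelets in oxygenated Krebs phosphate buffer, pH 7.4, 4.5-6.0 × 10^4/μL, incubated with vehicle or drug for 10 min at 37 °C. Stopped with ice and citric acid. Supernatant TXB2 measured by RIA; TXB2 in boiled controls subtracted; % inhibition calculated. IC50 read graphically from % inhibition vs log concentration; single-point screen at 10^-4 M.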

Row | Compound | Activity (Rattus norvegicus) | inhibition [1] [%]
1 | Cc1nccn1CCCNC(=O)c1cccc(Cl)c1 | inactive | 59
2 | CC(=O)Nc1ccc(C(=O)NCCCn2cncn2)cc1 | inactive | 75
3 | O=C(Cc1ccc(F)cc1)NCCCn1ccnc1 | inactive | 33
4 | O=C(O)c1ccccc1C(=O)NCCCn1cncn1 | inactive | 23
5 | O=C(NCCCn1ccnc1)c1ccccc1 | inactive | 96
6 | CCc1nccn1CCCNC(=O)c1ccc(Cl)cc1 | inactive | 32
7 | CC(C)(C)c1ccc(C(=O)NCCCn2cncn2)cc1 | inactive | 86
8 | O=C(O)c1ccccc1C(=O)NCCCn1ccnc1 | inactive | 82
9 | O=C(NCCCn1cncn1)c1cccc(Br)c1 | inactive | 85
10 | O=C(COc1ccc(Cl)cc1)NCCCn1cncn1 | inactive | 56
11 | O=C(NCCCn1ccnc1)c1ccc(Cl)c(Cl)c1 | inactive | 93
12 | CCCCOc1ccc(C(=O)NCCCn2ccnc2)cc1 | inactive | 75
13 | COc1ccc(C(=O)NCCCn2ccnc2)cc1 | inactive | 89
14 | O=C(NCCCCn1cncn1)c1ccc(Br)cc1 | inactive | 88
15 | O=C(NCCCn1ccnc1)c1ccccc1Cl | inactive | 100
16 | O=C(NCCCCn1ccnc1)c1ccccc1 | inactive | 91
17 | O=C(NCCCn1ccnc1)c1cccc(F)c1 | inactive | 96
18 | O=C(NCCCn1ccnc1)C(=O)c1ccccc1 | inactive | 80
19 | CS(=O)(=O)c1ccc(C(=O)NCCCn2ccnc2)cc1 | inactive | 80

Row | Compound | Activity (Rattus norvegicus) | inhibition [1] [%]
20 | Cc1ccc(C(=O)NCCCn2ccnc2)cc1 | inactive | 83
21 | O=C(NCCCn1cncn1)c1ccccc1F | inactive | 25
22 | CC(CNC(=O)c1ccc(Cl)c(Cl)c1)Cn1ccnc1 (stereo unspecified) | inactive | 86
23 | O=C(NCCCCCn1ccnc1)c1ccc(Br)cc1 | inactive | 100
24 | O=C(NCCCn1ccnc1)c1ccccc1F | inactive | 84
25 | Cc1nccn1CCCNC(=O)c1cccc(C(F)(F)F)c1 | inactive | 75
26 | O=C(O)c1ccccc1C(=O)NCCCCn1ccnc1 | inactive | 50
27 | COc1ccc(C(=O)NCCCn2cncn2)cc1 | inactive | 70
28 | O=C(NCCCn1ccnc1)c1ccc(F)cc1 | inactive | 87
29 | Cc1cn(CCCNC(=O)c2cccc(Br)c2)cn1 | inactive | 93
30 | CC(CCNC(=O)c1ccc(Br)cc1)n1ccnc1 (stereo unspecified) | inactive | 91
31 | Cc1nccn1CCCNC(=O)c1cccc(Br)c1 | inactive | 64
32 | O=C(NCCCn1cncn1)c1cccc(C(F)(F)F)c1 | inactive | 71
33 | CC(CCNC(=O)c1ccc(C(F)(F)F)cc1)n1ccnc1 (stereo unspecified) | inactive | 94
34 | O=C(NCCCCCn1cncn1)c1ccc(Cl)cc1 | inactive | 79
35 | O=C(NC/C=C/Cn1ccnc1)c1ccc(Cl)cc1 (stereo in doubt; 52) | inactive | 91
36 | O=C(/C=C/c1ccc(Cl)cc1)NCCCn1cncn1 | inactive | 47
37 | O=C(NC/C=C/Cn1ccnc1)c1ccc(C(F)(F)F)cc1 (stereo in doubt; 53) | inactive | 93
38 | COc1cc(C(=O)NCCCn2cncn2)cc(OC)c1OC | inactive | 64
